Bioassay records: PubChem BioAssay, Johns Hopkins Ion Channel Center
In the library only some 3.5% were active in any assay of this set; here they are far more common.
MrgX1 antagonist = human MrgX1 receptor antagonism, primary screen; MRGX1-HEK293 calcium flux, Fluo-4, BAM8-22 antagonism; hits give low values; Q96LB2; B-score at 10 µM; 310,000 tested, 1.3% active;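 active = calcium-response B-score plate-corrected more than 3 library SD below zero, starting fluorescence within 5 deviations, no agonist response on first addition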;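 note: peak minus trough fluorescence over baseline after final BAM8-22 challenge near maximal dose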
Target sequence (Q96LB2 whole entry, looked up): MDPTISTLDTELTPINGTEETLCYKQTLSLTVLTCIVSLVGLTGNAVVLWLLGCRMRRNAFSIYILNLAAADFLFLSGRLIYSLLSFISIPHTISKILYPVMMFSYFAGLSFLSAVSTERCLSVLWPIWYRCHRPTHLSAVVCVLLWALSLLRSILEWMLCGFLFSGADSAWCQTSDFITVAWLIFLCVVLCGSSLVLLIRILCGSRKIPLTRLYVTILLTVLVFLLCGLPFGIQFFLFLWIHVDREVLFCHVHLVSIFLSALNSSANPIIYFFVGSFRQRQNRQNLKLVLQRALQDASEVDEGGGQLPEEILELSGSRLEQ
MrgX1 PAM = human MrgX1 positive allosteric modulation, primary screen; B-score at 10 µM; Q96LB2; MrgX1-HEK293, Fluo-4 calcium flux, FDSS; hits give high values; 310,000 tested, 0.63% active;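 active = plate-corrected calcium response at least 3 library SD above typical, normal starting fluorescence, not activating the receptor alone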;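 note: compound read alongside a low EC10 to EC30 dose of BAM8-22 agonist; peak minus trough fluorescence over baseline measured at the second addition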
RGS4 inh = inhibitors of human RGS4; P49798; HEK293 M3R/RGS4 inducible, Fluo-4 calcium flux; hits give high values; triggered by carbachol at its EC20; B-score at 10 µM; 310,000 tested, 0.45% active; AID 463165;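 active = B-score, a plate-corrected calcium signal, over three deviations above library mean, with baseline fluorescence within five deviations of library mean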;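 note: RGS4 expression induced by doxycycline in cells with stable M3 receptor; B-score is computed from the integrated fluorescence ratio over baseline after carbachol; higher B-score means a larger calcium signal and so more RGS4 inhibition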
Target sequence (P49798 whole entry, looked up): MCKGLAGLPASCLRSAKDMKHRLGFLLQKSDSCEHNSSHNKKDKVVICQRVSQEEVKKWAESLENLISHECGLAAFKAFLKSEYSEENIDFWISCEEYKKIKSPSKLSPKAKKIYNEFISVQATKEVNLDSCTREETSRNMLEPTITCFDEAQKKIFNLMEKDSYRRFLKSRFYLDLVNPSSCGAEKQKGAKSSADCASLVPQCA
RGS4 pot = RGS4 potentiation or activation. HEK293 M3R/inducible RGS4, carbachol calcium flux Fluo4; hits give low values. B-score at 10 µM. 310,000 tested, 0.92% active. AID 463111;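 active = B-score of the integrated calcium signal more than 4 SD below the library mean, with starting fluorescence not abnormally high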;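 note: negative B-score means reduced calcium response which marks RGS4 activation or potentiation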
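Test system: HEK293 cells with stable M3R and inducible RGS4; also added: carbachol at ECmax as muscarinic agonist stimulus; schedule: dye loading 30 min 37 °C, buffer rest 30 min RT; technique: kinetic calcium fluorescence imaging with Fluo4-AM dye, 2 µM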
MrgX1 ag = activates human MrgX1 receptor signaling. Q96LB2. MrgX1-HEK293 cells, Fluo-4 calcium fluorescence, agonist mode; hits give high values. 310,000 tested, 0.44% active. B-score at 10 µM. AID 588627;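 active = calcium response B-score plate-corrected fluorescence ratio at least 3 library SD, with starting fluorescence B-score inside 5 SD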
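Assay system: stable human MrgX1 HEK293 cell line. Quantity: 15,000 cells per well. Schedule: cells plated overnight, dye loaded 0.5 h 37 °C, 0.5 h room temperature. Detection: Fluo-4 NW calcium-flux fluorescence, kinetic read. Read-out basis: peak-minus-minimum fluorescence over baseline, converted to B scores. Control set: positive and negative control wells on each plate.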
A number is an active result; - = inactive; . = not tested or not shown.

SMILES | MrgX1 antagonist | MrgX1 PAM | RGS4 inh | RGS4 pot | MrgX1 ag
COc1ccc(-c2c[n+]3c(n2-c2ccccc2)CCCCC3)cc1 | - | - | - | -8.3 | -
O=C(N/N=C/c1cccnc1)c1cc(Br)ccc1O | - | - | - | - | -
CC(=O)Nc1ccc(C(=O)N/N=C/c2ccccc2OC(=O)c2ccc(Cl)cc2)cc1 | - | - | - | -7.3 | -
Cc1cc(NC(=O)c2cnn3c(C(F)F)cc(-c4ccccc4)nc23)no1 | - | - | - | - | -
O=C(O)c1ccccc1C(c1ccc(O)cc1)c1ccc(O)cc1 | - | - | - | - | -
Nc1ccc(O)c(-c2nc3ccccc3s2)c1 | - | - | - | - | -
N#C/C(=C\c1ccccn1)c1nc2ccccc2s1 | -7.2 | - | - | - | -
CS(=O)(=O)NNC(=O)Cn1nnc(-c2ccc(OCc3ccccc3Cl)cc2)n1 | - | 9.6 | - | - | -
CCOc1cc(CNCCO)cc(Br)c1OCc1ccc(Cl)cc1Cl | - | - | - | -7.7 | -
CCOc1cc(S(=O)(=O)N(CC)CC)ccc1Cl | - | - | - | - | -
Cc1ccc(/C=C2\CCC3=C2OC(N)=C(C#N)C3c2ccc(C)cc2)cc1 (stereo not given) | - | - | - | - | 73
COc1ccc(Cl)cc1NC(=O)CSc1nc(=O)n(CCN(C)C)c2c1CCCC2 | - | - | - | - | -
CCCCCCNC(=O)CCc1nc2cccnc2n1Cc1ccc(OC)cc1 | - | - | - | - | -
CCCCNC(=S)Nc1cccc(C(C)=O)c1 | - | - | - | - | -
CC(C)Nc1ccc(Nc2ccnc3cc4ccccc4cc23)cc1 | - | - | - | -9.9 | -
O=C(NCCCN1CCOCC1)c1cc(-c2cccc(Br)c2)nc2ccccc12 | - | - | - | - | -
CCOC(=O)N1CCN(C(=O)Cc2ccccc2[N+](=O)[O-])CC1 | - | - | - | - | -
Cn1c(=O)c2c(ncn2CC(=O)N/N=C/C=C/c2ccco2)n(C)c1=O | - | 18 | - | - | -
CN(C)CCCNC(=S)N(CCO)Cc1cc2cc3c(cc2[nH]c1=O)OCO3 | - | - | - | - | -
COC(=O)c1c(C)oc(C)c1S(=O)(=O)N(C)C1CCCCC1 | - | - | - | - | -
Clc1ccc(-c2cn(-c3ccccc3)c3[n+]2CCS3)cc1 | - | - | - | -8.7 | -
COc1ccccc1C1=NOC(Cn2c(NCCOCCO)nc3c2c(=O)n(C)c(=O)n3C)C1 (stereo not given) | - | - | - | - | -
CC1CCCCN1C(=O)CN1C(=O)CSc2ccc(S(=O)(=O)N3CCOCC3)cc21 (stereo not given) | - | - | - | - | -
CS(=O)(=O)N(CC(=O)Nc1ccc(F)c(F)c1)c1cccc([N+](=O)[O-])c1 | - | 8.55 | - | - | -
CC(C)n1nc(C(=O)Nc2cccc(S(=O)(=O)NCc3ccco3)c2)c2ccccc2c1=O | - | - | - | -7.2 | -
SMILES | MrgX1 antagonist | MrgX1 PAM | RGS4 inh | RGS4 pot | MrgX1 ag
CN(C)S(=O)(=O)c1cccc(-c2nn(-c3ccccc3)cc2/C=C2\SC(=S)NC2=O)c1 | - | 17 | . | . | -
Cc1ccccc1C(=O)NNC(=O)c1ccc(F)cc1 | -7.1 | - | - | - | -
COc1ccc2c(c1)OC[C@H]1[C@H]2N2C(=O)c3cc(OC)c(OC)cc3NC(=O)[C@@]2(C)[C@H]1c1ccccc1 | - | - | . | . | -
O=C(CCCCCCCCC(=O)N/N=C/c1ccco1)N/N=C/c1ccco1 | -5.7 | - | - | - | -
CC(C)C[C@@H]1NC(=O)N(CCCn2ccnc2)C1=O | - | - | - | - | -
COc1ccc(-c2cc(C(F)(F)F)c3c(n2)sc2c(O)cc(=O)[nH]c23)c(OC)c1 | - | - | - | - | 39
O=C1c2ccccc2CC1(Cc1ccccc1)Cc1ccccc1 | - | - | - | -7.1 | -
COc1ccc(/C=C/C(=O)c2ccc(Cl)cc2)c(OC)c1 | -4.9 | - | - | - | -
COc1ccc(NC(=O)C(=O)Nc2cccc3cccnc23)cc1OC | - | - | - | - | -
Cc1cccc(-n2ccnc2CN2CCN(C(C)C)C(CCO)C2)c1 (stereo not given) | - | - | - | - | -
CCSc1nc(C(F)(F)F)cc(=O)n1-c1ccccc1 | - | - | - | - | -
Cc1cc(C)cc(-n2c(C)cc(/C=N/NC(=O)c3cccc([N+](=O)[O-])c3C)c2C)c1 | - | - | - | -7.3 | -
CCCCCCCCCCCC(=O)c1c(O)cccc1O | - | - | - | -9.2 | -
O=C(Nc1ccccc1N1CCOCC1)c1ccccc1NS(=O)(=O)c1ccc(F)c(F)c1 | - | - | - | - | -
CCC(=O)NC(=S)NNC(=O)c1ccc([N+](=O)[O-])cc1 | - | - | - | - | -
CCn1cc(C2=NOC(C(=O)Nc3cccc(C(C)=O)c3)C2)c(C)n1 (stereo not given) | -4.8 | - | - | - | -
COc1ccccc1NC(=O)C1CC(O)CN1C(=O)Oc1ccccc1 (stereo not given) | - | - | - | - | -
O=C(C1COc2ccccc2O1)N1CCN(c2nc3c(F)cc(F)cc3s2)CC1 (stereo not given) | - | - | - | - | -
CCN1CCN(CCNC(=O)c2ccc(/C=C3/Sc4ccccc4N(Cc4ccccc4C)C3=O)cc2)CC1 | . | . | - | -8.4 | .
O=C1N=C(N2CCOCC2)S/C1=C/c1ccc(-c2ccccc2Cl)o1 | - | - | - | - | -
O=C(Oc1cccc2cccnc12)c1ccco1 | - | - | - | - | -
COc1ccc(-c2cc(-c3ccc(O)cc3)nc(N)c2C#N)cc1OC | - | - | - | - | -
CCO/C([O-])=N/c1sn[n+](C)c1C | -5.3 | - | - | - | -
CC(=O)C(C(C)=O)c1cc(NS(=O)(=O)c2ccccc2)ccc1NS(=O)(=O)c1ccccc1 | - | 13 | - | - | -
C/C(CCS(=O)(=O)c1ccccc1)=N/O | - | - | - | - | -
CCOc1cc(/C=N/NC(=O)c2nn(C)cc2Br)ccc1OCc1ccccc1 | -6.8 | - | - | - | -
CC1(C)CC(=O)C2=C(C1)OC(N)=C(C#N)C21C(=O)N(Cc2ccccc2Cl)c2ccccc21 (stereo not given) | - | 8.7 | - | - | -
COCCN(C(=O)COC(=O)CCc1ccccc1OC)c1c(N)n(Cc2ccccc2)c(=O)[nH]c1=O | -6 | - | - | - | -
CC1CN(C)C(C)CC1OC(=O)C(c1ccccc1)c1ccccc1 (stereo not given) | - | - | - | -7.2 | -
N=c1c2c(-c3ccccc3)c(-c3ccccc3)n(Cc3ccco3)c2ncn1Cc1ccco1 | -8.1 | - | - | -7 | -
